Reference: ChEMBL document CHEMBL5724801, “EUbOPEN Chemogenomics Library - Multiplex” (2024)
Values joined by “and” are separate entries in the source; they are usually repeats but may differ in a detail not shown here. Equal values may be shown once.

System: HEK-293T
Test: Multiplex assay against HEK293T
Type: toxicity, cell-based
Conditions: human
Summary of the method: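 Four dyes were applied at seeding to live cells: Hoechst33342, BioTracker Green Microtubule Cytoskeleton Dye, MitoTracker Red and Annexin V Alexa Fluor 680. Imaging after compound addition used a CQ1 microscope at 37°C and 5% CO2. CellPathfinder machine-learning gating then sorted cells into Hoechst high-intensity objects or normal cells, normal cells into healthy, pyknosed or fragmented nuclei, and pyknosed cells into mitotic or apoptotic, with tubulin, mitochondrial-mass and membrane-permeability phenotypes given as per cents of healthy-nucleus cells.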

[1] = 12 h, 1 µM, compound concentration 1 uM
[2] = 12 h, 10 µM, compound concentration 10 uM
[3] = 24 h, 1 µM, compound concentration 1 uM
[4] = 24 h, 10 µM, compound concentration 10 uM
[5] = 48 h, 1 µM, compound concentration 1 uM
[6] = 48 h, 10 µM, compound concentration 10 uM

SMILES: CCCCC(=O)N(Cc1ccc(-c2ccccc2-c2nnn[nH]2)cc1)[C@H](C(=O)O)C(C)C
- Population Apoptotic (%) [1]: 44% and 40%
- Population Fragmented Nuclei (%) [1]: 7% and 6%
- Population Healthy Nuclei (%) [1]: 80% and 74%
- Population Hoechst High Intensity Objects (%) [1]: 9% and 11%
- Population Membrane Permeable-Phenotype (%) [1]: 0%
- Population Mitochondria Different-Phenotype (%) [1]: 36% and 49%
- Population Mitotic Cells (%) [1]: 55% and 59%
- Population Normal (%) [1]: 90% and 88%
- Population Pyknosed Nuclei (%) [1]: 12% and 18%
- Population Tubulin-Different-Phenotype (%) [1]: 16% and 21%
- Total Cell Count [1]: 469 and 290
- Population Apoptotic (%) [2]: 21% and 51%
- Population Fragmented Nuclei (%) [2]: 7% and 5%
- Population Healthy Nuclei (%) [2]: 83% and 81%
- Population Hoechst High Intensity Objects (%) [2]: 5% and 10%
- Population Membrane Permeable-Phenotype (%) [2]: 0%
- Population Mitochondria Different-Phenotype (%) [2]: 30% and 63%
- Population Mitotic Cells (%) [2]: 78% and 48%
- Population Normal (%) [2]: 94% and 89%
- Population Pyknosed Nuclei (%) [2]: 8% and 13%
- Population Tubulin-Different-Phenotype (%) [2]: 19%
- Total Cell Count [2]: 507 and 310
- Population Apoptotic (%) [3]: 30% and 32%
- Population Fragmented Nuclei (%) [3]: 11% and 9%
- Population Healthy Nuclei (%) [3]: 78% and 82%
- Population Hoechst High Intensity Objects (%) [3]: 5% and 6%
- Population Membrane Permeable-Phenotype (%) [3]: 0%
- Population Mitochondria Different-Phenotype (%) [3]: 21% and 26%
- Population Mitotic Cells (%) [3]: 70% and 67%
- Population Normal (%) [3]: 94% and 93%
- Population Pyknosed Nuclei (%) [3]: 10% and 8%
- Population Tubulin-Different-Phenotype (%) [3]: 12%
- Total Cell Count [3]: 630 and 429
- Population Apoptotic (%) [4]: 20% and 35%
- Population Fragmented Nuclei (%) [4]: 9%
- Population Healthy Nuclei (%) [4]: 82%
- Population Hoechst High Intensity Objects (%) [4]: 5% and 7%
- Population Membrane Permeable-Phenotype (%) [4]: 0%
- Population Mitochondria Different-Phenotype (%) [4]: 19% and 30%
- Population Mitotic Cells (%) [4]: 79% and 64%
- Population Normal (%) [4]: 94% and 92%
- Population Pyknosed Nuclei (%) [4]: 7%
- Population Tubulin-Different-Phenotype (%) [4]: 11% and 13%
- Total Cell Count [4]: 663 and 420
- Population Apoptotic (%) [5]: 18% and 19%
- Population Fragmented Nuclei (%) [5]: 13% and 14%
- Population Healthy Nuclei (%) [5]: 80% and 79%
- Population Hoechst High Intensity Objects (%) [5]: 2% and 3%
- Population Membrane Permeable-Phenotype (%) [5]: 1% and 0%
- Population Mitochondria Different-Phenotype (%) [5]: 12% and 16%
- Population Mitotic Cells (%) [5]: 81% and 80%
- Population Normal (%) [5]: 97% and 96%
- Population Pyknosed Nuclei (%) [5]: 5% and 6%
- Population Tubulin-Different-Phenotype (%) [5]: 7% and 9%
- Total Cell Count [5]: 1024 and 653
- Population Apoptotic (%) [6]: 14% and 15%
- Population Fragmented Nuclei (%) [6]: 14%
- Population Healthy Nuclei (%) [6]: 81% and 78%
- Population Hoechst High Intensity Objects (%) [6]: 1% and 2%
- Population Membrane Permeable-Phenotype (%) [6]: 2% and 0%
- Population Mitochondria Different-Phenotype (%) [6]: 8% and 17%
- Population Mitotic Cells (%) [6]: 85% and 84%
- Population Normal (%) [6]: 98% and 97%
- Population Pyknosed Nuclei (%) [6]: 3% and 7%
- Population Tubulin-Different-Phenotype (%) [6]: 8%
- Total Cell Count [6]: 1205 and 623

SMILES: CC(F)(F)CN1CCOc2c(nn(-c3ccccc3Cl)c2-c2ccc(Cl)cc2)C1=O
- Population Apoptotic (%) [1]: 29% and 64%
- Population Healthy Nuclei (%) [1]: 77% and 78%
- Population Membrane Permeable-Phenotype (%) [1]: 0%
- Population Mitochondria Different-Phenotype (%) [1]: 43% and 53%
- Population Mitotic Cells (%) [1]: 70% and 35%
- Population Normal (%) [1]: 93% and 91%
- Population Pyknosed Nuclei (%) [1]: 12% and 16%
- Total Cell Count [1]: 397 and 369
- Population Apoptotic (%) [2]: 57% and 43%
- Population Healthy Nuclei (%) [2]: 73% and 75%
- Population Membrane Permeable-Phenotype (%) [2]: 0%
- Population Mitochondria Different-Phenotype (%) [2]: 78% and 84%
- Population Mitotic Cells (%) [2]: 42% and 56%
- Population Normal (%) [2]: 89% and 94%
- Population Pyknosed Nuclei (%) [2]: 22% and 18%
- Total Cell Count [2]: 384 and 397
- Population Apoptotic (%) [3]: 25% and 43%
- Population Healthy Nuclei (%) [3]: 79% and 84%
- Population Membrane Permeable-Phenotype (%) [3]: 0%
- Population Mitochondria Different-Phenotype (%) [3]: 22% and 31%
- Population Mitotic Cells (%) [3]: 74% and 56%
- Population Normal (%) [3]: 97% and 93%
- Population Pyknosed Nuclei (%) [3]: 11% and 8%
- Total Cell Count [3]: 568 and 478
- Population Apoptotic (%) [4]: 57% and 41%
- Population Healthy Nuclei (%) [4]: 76% and 80%
- Population Membrane Permeable-Phenotype (%) [4]: 0%
- Population Mitochondria Different-Phenotype (%) [4]: 71% and 79%
- Population Mitotic Cells (%) [4]: 42% and 58%
- Population Normal (%) [4]: 92% and 94%
- Population Pyknosed Nuclei (%) [4]: 15%
- Population Tubulin-Different-Phenotype (%) [4]: 50%
- Total Cell Count [4]: 450 and 477
- Population Apoptotic (%) [5]: 22% and 25%
- Population Healthy Nuclei (%) [5]: 77% and 79%
- Population Membrane Permeable-Phenotype (%) [5]: 1%
- Population Mitochondria Different-Phenotype (%) [5]: 14% and 23%
- Population Mitotic Cells (%) [5]: 77% and 74%
- Population Normal (%) [5]: 99% and 97%
- Population Pyknosed Nuclei (%) [5]: 7%
- Population Tubulin-Different-Phenotype (%) [5]: 8%
- Total Cell Count [5]: 1015 and 734
- Population Apoptotic (%) [6]: 55% and 35%
- Population Healthy Nuclei (%) [6]: 74% and 78%
- Population Membrane Permeable-Phenotype (%) [6]: 0%
- Population Mitochondria Different-Phenotype (%) [6]: 62% and 68%
- Population Mitotic Cells (%) [6]: 44% and 65%
- Population Normal (%) [6]: 93%
- Population Pyknosed Nuclei (%) [6]: 11%
- Total Cell Count [6]: 540 and 558
